Experimental findings from ChEMBL document CHEMBL4330119 (J Med Chem, 2019) are described below.

The structures appear in SMILES notation. Activity calls are given as the source filed them.

Data set [1] addresses Kappa-type opioid receptor (Mus musculus, UniProt P33534). The experiment in a line: Displacement of [3H]-diprenorphine from mouse KOR expressed in CHO cell membranes by competitive radioligand binding assay. The method in brief:
(§1)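 30 μg CHO membrane protein incubated with radioligand and varying competitor in TME buffer (50 mM Tris, 3 mM MgCl2, 0.2 mM EGTA, pH 7.4). Bound ligand separated by filtration. […] IC50 from Hill plots, converted to Ki by Cheng–Prusoff.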
Background: In a radioligand displacement assay an active substance lowers the binding of a labelled ligand.

Data set [2] concerns Mus musculus. In words: In vivo antagonist activity at MOR in Swiss Webster mouse assessed reduction in morphine-induced antinociceptive effect by measuring morphine MPE at 10 mg/kg, sc preincubated for 5 mins followed by morphine addition and measured after 20 min post morphine challenge by tail immersion test relative to control. The class given is functional. An outline of the steps:
(§2)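 Male Swiss Webster mice, 5 per group. […] Baseline latency 2–4 s, 10 s cutoff. %MPE calculated per mouse. AD50 by least-squares linear regression, 95% CI by Bliss method.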

Data set [3] has as its target Delta-type opioid receptor (Mus musculus, UniProt P32300). In words: Displacement of [3H]-diprenorphine from mouse DOR expressed in CHO cell membranes by competitive radioligand binding assay. The method in brief:
as §1

Data set [4] deals with Mu-type opioid receptor (Mus musculus) (UniProt P42866). In words: Antagonist activity at mouse MOR expressed in CHO cell membranes assessed as inhibition of DAMGO-stimulated [35S]GTPgammaS binding after 90 mins relative to DAMGO. The class given is functional. For orientation: GTPγS is a poorly hydrolysed GTP analogue; its binding reports G protein activation.
For data set [5], the system named is Mus musculus. The experiment in a line: Induction of withdrawal symptoms in morphine-pelleted Swiss Webster mouse model assessed as paw tremors […] at 10 mg/kg, sc measured after 72 hrs […] for 20 mins. As to conditions: in vivo. It counts as organism-based. The method in brief: (§3)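 Withdrawal precipitated 72 h after implantation by sc compound, after 30 min habituation to an open Plexiglas chamber. Wet dog shakes, escape jumps and paw tremors counted over 20 min, five mice per group. Naloxone 1 mg/kg sc as reference.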

The subject of data set [6] is Mus musculus. In words: Induction of withdrawal symptoms in morphine-pelleted Swiss Webster mouse model assessed as paw tremors […] at 50 to 100 mg/kg, sc measured after 72 hrs […] for 20 mins. As to conditions: in vivo. The class given is organism-based. An outline of the steps:
as §3

Data set [7] deals with Mus musculus. The experiment in a line: Induction of withdrawal symptoms in morphine-pelleted Swiss Webster mouse model assessed as escape jumps at 10 mg/kg, sc measured after 72 hrs […] for 20 mins. It counts as organism-based. The following applies: in vivo. The method in brief: as §3
In data set [8] the test system is Mus musculus. In words: In vivo antagonist activity at MOR in sc dosed Swiss Webster mouse assessed reduction in morphine-induced antinociceptive effect by measuring morphine MPE preincubated for 5 mins followed by morphine addition and measured after 20 min post morphine challenge by tail immersion test. The class given is functional. The method in brief:
as §2

The test system of data set [9] is Mus musculus. The experiment in a line: Induction of withdrawal symptoms in morphine-pelleted Swiss Webster mouse model assessed as dog shakes at 50 to 100 mg/kg, sc measured after 72 hrs […] for 20 mins. The class given is organism-based. The following applies: in vivo. The method in brief: as §3
In data set [10] the test system is Mus musculus. The experiment in a line: Induction of withdrawal symptoms in morphine-pelleted Swiss Webster mouse model assessed as escape jumps at 50 mg/kg, sc measured after 72 hrs […] for 20 mins. The class given is organism-based. The following applies: in vivo. An outline of the steps:
as §3

In data set [11] the test system is Mus musculus. The experiment in a line: Induction of withdrawal symptoms in morphine-pelleted Swiss Webster mouse model assessed as dog shakes at 10 mg/kg, sc measured after 72 hrs […] for 20 mins. It counts as organism-based. As to conditions: in vivo. An outline of the steps: as §3
Data set [12] has as its system Mus musculus. In words: Induction of withdrawal symptoms in morphine-pelleted Swiss Webster mouse model assessed as paw tremors […] at 1 mg/kg, sc measured after 72 hrs […] for 20 mins. It counts as organism-based. The following applies: in vivo. An outline of the steps: as §3
For data set [13], the system named is Mus musculus. In words: Induction of withdrawal symptoms in morphine-pelleted Swiss Webster mouse model assessed as dog shakes at 1 mg/kg, sc measured after 72 hrs […] for 20 mins. The class given is organism-based. As to conditions: in vivo. The method in brief: as §3
Data set [14] concerns Mus musculus. In words: Induction of withdrawal symptoms in morphine-pelleted Swiss Webster mouse model assessed as escape jumps at 1 mg/kg, sc measured after 72 hrs […] for 20 mins. The class given is organism-based. The following applies: in vivo. An outline of the steps: as §3
In data set [15] the test system is Mus musculus. The experiment in a line: Antinociceptive activity in Swiss Webster mouse at 10 mg/kg, sc measured after 20 min post dose by tail immersion test. It counts as functional, organism-based. The method in brief: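 Male Swiss Webster mice, 7–8 weeks, 5 per group. Compound given sc, tail immersed in 56 ± 0.1 °C water 20 min later. Only mice with baseline latency of 2–4 s were used. 10 s cutoff. %MPE = [(test – control)/(10 – control)] × 100.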

Data set [16] concerns Mus musculus. The experiment in a line: Induction of withdrawal symptoms in morphine-pelleted Swiss Webster mouse model assessed as dog shakes at 5 mg/kg, sc measured after 72 hrs […] for 20 mins. It counts as organism-based. The following applies: in vivo. The method in brief:
as §3

The test system of data set [17] is Mus musculus. In words: Induction of withdrawal symptoms in morphine-pelleted Swiss Webster mouse model assessed as escape jumps at 5 mg/kg, sc measured after 72 hrs […] for 20 mins. The following applies: in vivo. The class given is organism-based. The method in brief:
as §3

For data set [18], the system named is Mus musculus. In words: Induction of withdrawal symptoms in morphine-pelleted Swiss Webster mouse model assessed as paw tremors […] at 5 mg/kg, sc measured after 72 hrs […] for 20 mins. It counts as organism-based. As to conditions: in vivo. An outline of the steps:
as §3

For data set [19], the target named is T1, Mu-type opioid receptor (Mus musculus, UniProt P42866). In words: Antagonist activity at mouse MOR expressed in CHO cell membranes assessed as inhibition of DAMGO-stimulated [35S]GTPgammaS binding after 90 mins. It counts as functional.
The species entered for data set [20] is Mus musculus. The experiment in a line: Selectivity ratio of Ki for mouse KOR expressed in CHO cell membranes to Ki for mouse MOR expressed in CHO cell membranes. The class given is cell-based. The method in brief:
(§4)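 Ratio of Ki values from competition binding: 30 μg CHO membranes in TME pH 7.4, filtration. IC50 converted to Ki by Cheng–Prusoff.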

Data set [21] is filed under the species Mus musculus. The experiment in a line: Selectivity ratio of Ki for mouse DOR expressed in CHO cell membranes to Ki for mouse MOR expressed in CHO cell membranes. The class given is cell-based. An outline of the steps: as §4
The target in data set [22] is T1, Mu-type opioid receptor. The experiment in a line: Displacement of [3H]-naloxone from mouse MOR expressed in CHO cell membranes by competitive radioligand binding assay. An outline of the steps: as §1

Take `O=C(N[C@@H]1CC[C@@]2(O)[C@H]3Cc4ccc(O)c5c4[C@@]2(CCN3CC2CC2)[C@H]1O5)c1ccncc1C1CCCCC1`: the Ki in [1] was determined as 3.32 nM; in [3], 11.2 nM. Besides, the inhibition entry in the data set on Mus musculus [2] is “inactive”. Also, in data set [4], the Emax was 51.6%.
The matching figures for `COC(=O)c1cnccc1C(=O)N[C@@H]1CC[C@@]2(O)[C@H]3Cc4ccc(O)c5c4[C@@]2(CCN3CC2CC2)[C@H]1O5`: 11.7 nM, 137 nM, “inactive” and 29.2%.
As to `O=C(N[C@@H]1CC[C@@]2(O)[C@H]3Cc4ccc(O)c5c4[C@@]2(CCN3CC2CC2)[C@H]1O5)c1ccncc1F`, the Activity result in the data set with Mus musculus [5] is listed as “Non-Toxic”; in the data set with Mus musculus [6], “Toxic”; with Mus musculus [7], “Non-Toxic”; with Mus musculus [9], “Non-Toxic”; with Mus musculus [10], “Non-Toxic”; in the data set on Mus musculus [11] it was “Non-Toxic”. In addition, in the data set on Mus musculus [8], the ED50 was 2.82 mg/kg. The Ki in data set [1] is 4.8 nM; in [3], 157 nM. This compound also returned an inhibition in vivo at 10 mg/kg in the data set on Mus musculus [2] of 6.2%.
On to `CCc1cnccc1C(=O)N[C@@H]1CC[C@@]2(O)[C@H]3Cc4ccc(O)c5c4[C@@]2(CCN3CC2CC2)[C@H]1O5`, for which the Ki came out at 9.18 nM in data set [1] and 42.9 nM in data set [3]. Moreover, the inhibition result in the data set on Mus musculus [2] was “inactive”. For the same compound, the Emax in data set [4] came out at 41.6%.
On the same counts, the results for `O=C(N[C@@H]1CC[C@@]2(O)[C@H]3Cc4ccc(O)c5c4[C@@]2(CCN3CC2CC2)[C@H]1O5)c1ccncc1C1CCCCCC1` are 5.16 nM, 15 nM, “inactive” and 48.3%.
`O=C(N[C@@H]1CC[C@@]2(O)[C@H]3Cc4ccc(O)c5c4[C@@]2(CCN3CC2CC2)[C@H]1O5)c1ccncc1[N+](=O)[O-]`: the values for the Ki in [1] and in data set [3] were 4.46 nM and 95.6 nM, respectively. In addition, the inhibition result with Mus musculus [2] is “inactive”. Further, the Emax in [4] is 39.1%.
On the same counts, the results for `O=C(N[C@@H]1CC[C@@]2(O)[C@H]3Cc4ccc(O)c5c4[C@@]2(CCN3CC2CC2)[C@H]1O5)c1ccncc1-c1ccccc1` are 3.42 nM, 44.8 nM, “inactive” and 44.4%.
`C=CCN1CC[C@]23c4c5ccc(O)c4O[C@H]2C(=O)CC[C@@]3(O)[C@H]1C5` [NALOXONE]: the Activity result with Mus musculus [12], in the data set on Mus musculus [13] and in the data set with Mus musculus [14] was “Toxic” throughout.
For `CC(C)Cc1cnccc1C(=O)N[C@@H]1CC[C@@]2(O)[C@H]3Cc4ccc(O)c5c4[C@@]2(CCN3CC2CC2)[C@H]1O5`, the Ki was found to be 75.6 nM in [1] and 149 nM in data set [3]. In the data set with Mus musculus [2], the inhibition result was “inactive”. Besides, in [4], the Emax was found to be 27.3%.
On to `N#Cc1cnccc1C(=O)N[C@@H]1CC[C@@]2(O)[C@H]3Cc4ccc(O)c5c4[C@@]2(CCN3CC2CC2)[C@H]1O5`, for which the outcome with Mus musculus [15] was inactive. Besides, the Activity result is recorded as “Toxic” in the data set with Mus musculus [16]; “Toxic” with Mus musculus [17]; “Non-Toxic” in the data set on Mus musculus [13]; “Non-Toxic” in the data set with Mus musculus [14]; “Toxic” in the data set with Mus musculus [18]. Also, in the data set on Mus musculus [8], the 50% effect level (ED50) was put at a dose of 1.75 mg/kg. Further, in the data set with Mus musculus [8], the inhibition entry is “Dose-dependent effect”. Also, the inhibition constant Ki was 2.74 nM in data set [1] and 46.3 nM in data set [3]. Further, testing at 10 mg/kg in the data set on Mus musculus [2] gave an inhibition in vivo of 7.8%. Besides, the Emax in data set [4] turned out to be 26.1%.
With `O=C(O)c1cnccc1C(=O)N[C@@H]1CC[C@@]2(O)[C@H]3Cc4ccc(O)c5c4[C@@]2(CCN3CC2CC2)[C@H]1O5`, the EC50 on Mu-type opioid receptor [19] is 1.83 nM. Besides, the Ratio Ki was determined as 3.2 in the data set listed under Mus musculus [20] and 73.2 in the data set listed under Mus musculus [21]. The Ki in data set [1] is 2.43 nM; in [3] it was 55.6 nM; on Mu-type opioid receptor [22] it was 0.76 nM. Also, the inhibition entry with Mus musculus [2] was “inactive”. In data set [4], the Emax turned out to be 29.3%.
Consider `O=C(N[C@@H]1CC[C@@]2(O)[C@H]3Cc4ccc(O)c5c4[C@@]2(CCN3CC2CC2)[C@H]1O5)c1ccncc1C1CCCC1`, for which the values for the Ki in data set [1] and in data set [3] were 8.16 nM and 34 nM, respectively. Further, the inhibition entry with Mus musculus [2] is “inactive”.
Regarding `O=C(N[C@@H]1CC[C@@]2(O)[C@H]3Cc4ccc(O)c5c4[C@@]2(CCN3CC2CC2)[C@H]1O5)c1ccncc1C(F)(F)F`, the EC50 at Mu-type opioid receptor [19] is 1.38 nM. The values for the Ratio Ki in the data set filed under Mus musculus [20] and in the data set filed under Mus musculus [21] were 29.1 and 144, respectively. The Ki was 12.5 nM in [1], 61.8 nM in data set [3] and 0.43 nM at Mu-type opioid receptor [22]. Besides, in the data set on Mus musculus [2], the inhibition result was “inactive”. Moreover, the Emax in data set [4] was 31.9%.

As a reminder, the Ki is the equilibrium dissociation constant of an inhibitor or competing ligand from its target. The low end stands for tighter binding, the high end for weaker binding. The Emax is the greatest response seen or fitted, relative to the assay's reference. The term ED50 denotes the midpoint of the dose-response relation. In general, inhibition in vivo refers to the drop in the measured response relative to a control, in per cent. A lower inhibition in vivo goes with a response near the control. One may read the EC50 as the concentration at which the effect is half-maximal.
